Assay results published in ChEMBL document CHEMBL1145538, “In vitro inhibition of Streptococcus mutans biofilm formation on hydroxyapatite by subinhibitory concentrations of anthraquinones” (2007).
Converted amounts (≈) assume the structure as drawn. The source made the active and inactive calls. The rule behind the calls is not given here.

Key:
Streptococcus mutans [1] = experiment: Activity against planktonic Streptococcus mutans LMG 14558; type: functional
Procedure, shortened: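 S. mutans LMG 14558T, routinely grown in BHI broth at 37°C, was tested against planktonic cells by broth microdilution in 96-well microtiter plates to give the MIC in μg/ml. The modified microdilution was also run with and without 1.5 mM glutathione, 0.025% (wt/vol) cysteine or 10 mM mannitol as ROS scavengers, including in chemically defined M1 medium.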

Streptococcus mutans [2] = experiment: Effect on Streptococcus mutans LMG 14558 assessed as inhibition of biofilm formation in modified Robbin's device at 50 ug/ml relative to BHIS control; type: functional
Procedure, shortened: (§1)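 S. mutans LMG 14558T grown at 37°C as biofilms on hydroxyapatite disks in modified Robbins' devices, in BHI plus 1% sucrose (BHIS) containing compound at the stated concentration. Biomass per disk is estimated by SYTO9 fluorescent staining and given as % of BHIS-only controls (avg ± SD). Significance by one-tailed independent-sample t test; P > 0.01 is not significant.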

Streptococcus mutans [3] = experiment: Effect on Streptococcus mutans LMG 14558 assessed as inhibition of biofilm formation in modified Robbin's device at 5 ug/ml relative to BHIS control; type: functional; procedure, shortened: as §1
Streptococcus mutans [4] = experiment: Effect on Streptococcus mutans LMG 14558 assessed as inhibition of biofilm formation in modified Robbin's device at 0.1 ug/ml relative to BHIS control relative to BHIS control; type: functional; procedure, shortened: as §1
Streptococcus mutans [5] = experiment: Effect on Streptococcus mutans LMG 14558 assessed as inhibition of biofilm formation in modified Robbin's device at 1200 ug/ml relative to BHIS control; type: functional; procedure, shortened: as §1
Streptococcus mutans [6] = experiment: Susceptibility of Streptococcus mutans LMG 14558 in BHIS medium assessed as increase in biofilm formation at 5 ug/ml in presence of 0.025% cysteine; type: functional, organism-based
Streptococcus mutans [7] = experiment: Decrease in membrane fluidity of Streptococcus mutans LMG 14558 using pyrene in BHI medium at 5 ug/ml relative to BHI control; type: functional; set-up: scale not given: the % may be the effect or the level left
Procedure, shortened: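 Relative membrane fluidity (lateral diffusion) of S. mutans LMG 14558T grown in BHI with or without 5 μg/ml compound, read as pyrene intermolecular excimer-to-monomer fluorescence intensity ratio at constant temperature. Relative fluidity F = (Ie/Im treated)/(Ie/Im untreated) × Fr, with untreated BHI-grown cells set to Fr = 1.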

Streptococcus mutans [8] = experiment: Effect on Streptococcus mutans LMG 14558 assessed as inhibition of biofilm formation in modified Robbin's device at 2 ug/ml relative to BHIS control; type: functional; procedure, shortened: as §1
Streptococcus mutans [9] = experiment: Effect on Streptococcus mutans LMG 14558 assessed as inhibition of biofilm formation in modified Robbin's device at 0.5 ug/ml relative to BHIS control; type: functional; procedure, shortened: as §1
Streptococcus mutans [10] = experiment: Effect on Streptococcus mutans LMG 14558 assessed as inhibition of biofilm formation in modified Robbin's device at 1 ug/ml relative to BHIS control; type: functional; procedure, shortened: as §1
Streptococcus mutans [11] = experiment: Effect on Streptococcus mutans LMG 14558 assessed as inhibition of biofilm formation in modified Robbin's device at 1333 ug/ml relative to BHIS control; type: functional; procedure, shortened: as §1

Which results are given for `O=C1c2cccc(O)c2C(=O)c2c(O)cc(CO)cc21` [ALOE-EMODIN]?
MIC (Streptococcus mutans [1]): > 250 µg/mL; inhibition at 50 µg/mL (Streptococcus mutans [2]): 99.2%

Which results are given for `O=C1c2ccc(O)cc2C(=O)c2ccc(O)cc21` [ANTHRAFLAVICACID]?
MIC (Streptococcus mutans [1]): 250 µg/mL (≈ 1040 µM); inhibition at 5 µg/mL (Streptococcus mutans [3]): 98.2%

How did the MIC (Streptococcus mutans [1]) turn out when `Cc1c(C(=O)O)c(O)cc2c1C(=O)c1c(O)c([C@@H]3O[C@H](CO)[C@@H](O)[C@H](O)[C@H]3O)c(O)c(O)c1C2=O` [CARMINIC ACID] was run?
The MIC was greater than 250 µg/mL.

And the inhibition at 5 µg/mL (Streptococcus mutans [3])?
Its inhibition at 5 µg/mL is 66.5%.

`N=C(NCCCCCCNC(=N)NC(=N)Nc1ccc(Cl)cc1)NC(=N)Nc1ccc(Cl)cc1` [CHLORHEXIDINE] was tested. Which MIC (Streptococcus mutans [1]) did it give?
Its MIC is 2 µg/mL (≈ 3.96 µM).

What about the inhibition at 0.1 µg/mL (Streptococcus mutans [4]) of the same compound?
Its inhibition at 0.1 µg/mL is 104%.

And the inhibition at 1200 µg/mL (Streptococcus mutans [5])?
Its inhibition at 1200 µg/mL is 34.5%.

Which results are given for `Cc1cc(O)c2c(c1)C(=O)c1cccc(O)c1C2=O` [CHRYSOPHANOL]?
MIC (Streptococcus mutans [1]): 250 µg/mL (≈ 983 µM); inhibition at 5 µg/mL (Streptococcus mutans [3]): 75%

Which results are given for `O=C1c2cccc(O)c2C(=O)c2c(O)cccc21` [DANTHRON]?
MIC (Streptococcus mutans [1]): 250 µg/mL (≈ 1040 µM); inhibition at 5 µg/mL (Streptococcus mutans [3]): 91.3%

For `Cc1cc(O)c2c(c1)C(=O)c1cc(O)cc(O)c1C2=O` [EMODIN], which Activity (Streptococcus mutans [6]) is on record?
Its Activity is “inactive”.

What about the MIC (Streptococcus mutans [1]) of the same compound?
The MIC was greater than 250 µg/mL.

And the Activity (Streptococcus mutans [7])?
The Activity was 21.2%.

What about the inhibition at 2 µg/mL (Streptococcus mutans [8]) of the same compound?
Its inhibition at 2 µg/mL is 52.1%.

And the inhibition at 5 µg/mL (Streptococcus mutans [3])?
The inhibition at 5 µg/mL was 10.9%.

What about the inhibition at 0.1 µg/mL (Streptococcus mutans [4]) of the same compound?
Its inhibition at 0.1 µg/mL is 101%.

What about the inhibition at 0.5 µg/mL (Streptococcus mutans [9]) of the same compound?
Its inhibition at 0.5 µg/mL is 85.7%.

And the inhibition at 1 µg/mL (Streptococcus mutans [10])?
The inhibition at 1 µg/mL was 79%.

With `Cc1cc(O)c2c(=O)c3c(O)cc(O)c4c5c(O)cc(O)c6c(=O)c7c(O)cc(C)c8c1c2c(c34)c(c78)c65` [HYPERICIN] as the compound, how does the MIC (Streptococcus mutans [1]) read?
Its MIC is 250 µg/mL (≈ 496 µM).

And the Activity (Streptococcus mutans [7])?
The Activity was 35.6%.

And the inhibition at 5 µg/mL (Streptococcus mutans [3])?
The inhibition at 5 µg/mL was 47.8%.

How did the MIC (Streptococcus mutans [1]) turn out when `COc1cc(O)c2c(c1)C(=O)c1cc(C)cc(O)c1C2=O` [PHYSCION] was run?
The MIC was greater than 250 µg/mL.

And the inhibition at 5 µg/mL (Streptococcus mutans [3])?
The inhibition at 5 µg/mL was 120%.

What does the source list for `O=C1c2ccccc2C(=O)c2c(O)ccc(O)c21` [QUINIZARIN]?
MIC (Streptococcus mutans [1]): 250 µg/mL (≈ 1040 µM); inhibition at 5 µg/mL (Streptococcus mutans [3]): 80%

`O=C(O)c1cc(O)c2c(c1)C(=O)c1cccc(O)c1C2=O` [RHEIN] was tested. Which MIC (Streptococcus mutans [1]) did it give?
Its MIC is 10 µg/mL (≈ 35.2 µM).

And the inhibition at 5 µg/mL (Streptococcus mutans [3])?
The inhibition at 5 µg/mL was 75.2%.

Which results are given for `O=C(O)c1cc(O)c2c(c1)C(C1c3cccc(O)c3C(=O)c3c(O)cc(C(=O)O)cc31)c1cccc(O)c1C2=O` (stereo not given) [SENNIDIN A]?
MIC (Streptococcus mutans [1]): > 250 µg/mL; inhibition at 5 µg/mL (Streptococcus mutans [3]): 83.7%

Which results are given for `Oc1cc(Cl)ccc1Oc1ccc(Cl)cc1Cl` [TRICLOSAN]?
MIC (Streptococcus mutans [1]): 16 µg/mL (≈ 55.3 µM); inhibition at 5 µg/mL (Streptococcus mutans [3]): 78.1%; inhibition at 1333 µg/mL (Streptococcus mutans [11]): 10.9%
